Source: ChEMBL document CHEMBL4808255, “Design, synthesis, and target identification of new hypoxia-inducible factor 1 (HIF-1) inhibitors containing 1-alkyl-1H-pyrazole-3-carboxamide moiety” (Bioorg Med Chem, 2021)
pIC50: −log10 of the molar value. The source made the active and inactive calls. No cut-off for these calls is given here.

How the values were obtained:
[1] = target: T1, Hypoxia-inducible factor 1-alpha (Homo sapiens, UniProt Q16665); experiment: Inhibition of hypoxia-induced HIF1 alpha transcriptional activity in human HeLa cells transfected with luciferase reporter containing of HRE assessed as reduction in luciferase activity incubated for 1 hrs under normoxic condition followed by incubation under hypoxic condition for 24 hrs by luciferase reporter gene assay; format: cell-based
[2] = target: ATP synthase F(1) complex subunit beta, mitochondrial (Homo sapiens) (UniProt P06576); experiment: Competitive binding affinity to ATP5B in human HeLa cell mitochondrial fraction in presence of KUSC-5051 by LC-MS/MS analysis; conditions: Mitochondria
Outline: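 HeLa S3 lysate fractionated into debris (1 mg/mL), mitochondrial (0.8 mg/mL) and cytosol (0.6 mg/mL) fractions. Fractions incubated with DMSO or 300 μM competitor, with or without 30 μM photoaffinity probe, 1 h at 37 °C, then UV 365 nm for 30 min. Click labeling, NeutrAvidin enrichment, SDS-PAGE. The ~60 kDa band was trypsin-digested 12 h at 37 °C for LC-MS/MS, with confirmation by anti-ATP5B western blot.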

[3] = test system: HeLa S3; experiment: Cytotoxicity against human HeLa S3 cells assessed as reduction in cell viability incubated for 72 hrs by cell proliferation assay; format: functional, cell-based; conditions: HeLa S3, 72 h
Outline: (§1)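 Cells seeded at 1.5 × 10³ per well and grown 24 h, then exposed to solvent or serial dilutions of test compound for 72 h. Viability read with Cell Counting Kit-8. Triplicate wells (n = 3); representative of two independent experiments.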

[4] = test system: HT-1080; experiment: Cytotoxicity against human HT-1080 cells assessed as reduction in cell viability incubated for 72 hrs by cell proliferation assay; format: functional, cell-based; conditions: HT-1080, 72 h; outline: as §1
[5] = target: ATP synthase F(1) complex catalytic subunit beta, mitochondrial (Bos taurus) (UniProt P00829); experiment: Inhibition of ATP5B in bovine heart mitochondrial solution assessed as complex V activity at 12.6 nM incubated for 2 hrs by spectrophotometry; conditions: Mitochondria
Outline: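 Bovine heart mitochondria solution used as the ATP synthase (complex V) source. Compound was incubated 2 h at 25 °C with DMSO at 1.0%. Activity followed as consumption of supplemented NADH by absorbance at 340 nm on a spectrophotometer. Oligomycin was the positive control. n = 3; representative of three independent experiments; Student's t-test.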

[6] = target: T1, Hypoxia-inducible factor 1-alpha; experiment: Inhibition of hypoxia-induced HIF1 alpha transcriptional activity in human HeLa cells assessed as HIF1alpha protein level incubated for 1 hrs under normoxic condition followed by incubation under hypoxic condition for 24 hrs by Western blotting analysis; format: cell-based; conditions: time 25.0 hrs
[7] = target: T1, Hypoxia-inducible factor 1-alpha; experiment: Inhibition of hypoxia-induced HIF1 alpha transcriptional activity in human HeLa cells assessed as reduction in VEGF mRNA level at 3 uM incubated for 1 hrs under normoxic condition followed by incubation under hypoxic condition for 24 hrs by quantitative RT-PCR analysis; format: cell-based; conditions: time 25.0 hrs
[8] = test system: HeLa; experiment: Inhibition of mitochondrial complex V in human HeLa cells assessed as reduction in oxygen consumption rate at 0.1 to 1 uM for 1.5 hrs by XF mito stress test assay; format: cell-based; conditions: dose 0.1-1 µM
Outline: (§2)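 HeLa cells at 80–90% confluency equilibrated 1.5 h at 37 °C without CO₂. OCR recorded at baseline and after sequential injections: compound (0.1, 1, 10 μM) or oligomycin 0.5 μM, then FCCP 0.5 μM, then rotenone/antimycin A (0.5 μM each). Seahorse XF analyzer; n = 6, mean ± SEM.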

[9] = target: T1, Hypoxia-inducible factor 1-alpha; experiment: Inhibition of hypoxia-induced HIF1 alpha transcriptional activity in human HeLa cells assessed as reduction in CA9 mRNA level at 3 uM incubated for 1 hrs under normoxic condition followed by incubation under hypoxic condition for 24 hrs by quantitative RT-PCR analysis; format: cell-based; conditions: time 25.0 hrs
[10] = target: ATP synthase F(1) complex catalytic subunit beta, mitochondrial (Bos taurus) (UniProt P00829); experiment: Inhibition of ATP5B in bovine heart mitochondrial solution assessed as complex V activity at 10 to 100 nM incubated for 2 hrs by spectrophotometry; conditions: Mitochondria, dose 10-100 nM
Outline: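 Complex V activity measured in bovine heart mitochondria solution with ATP synthase. Compound at 10 and 100 nM; DMSO 1.0% vehicle; oligomycin 12.6 μM as positive control. Incubated 2 h at 25 °C, monitoring absorbance at 340 nm for NADH consumption. n = 3; representative of three experiments; Student's t-test.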

[11] = test system: HeLa; experiment: Inhibition of mitochondrial complex V in human HeLa cells assessed as reduction in oxygen consumption rate at 0.1 to 1 uM for 1.5 hrs cells pretreated with FCCP/antimycin A/rotenone by XF mito stress test assay; format: cell-based; conditions: dose 0.1-1 µM; outline: as §2
[12] = target: T1, Hypoxia-inducible factor 1-alpha; experiment: Inhibition of hypoxia-induced HIF1 alpha transcriptional activity in human HeLa cells at 3 uM incubated for 1 hrs under normoxic condition followed by incubation under hypoxic condition for 24 hrs by quantitative RT-PCR analysis; format: cell-based; conditions: time 25.0 hrs
[13] = Drug localization in mitochondria of human HeLa cells at 1 uM incubated for 3 hrs by MitoTracker Red CMXRos and Hoechst 33342 staining based assay; format: ADME
Outline: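 HeLa cells exposed 3 h to 1 μM BODIPY-FL fluorescent probe. MitoTracker Red CMXRos (100 nM) and Hoechst 33342 (10 μM) added, then cells fixed and imaged by fluorescence microscopy.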

Structure (SMILES)	pIC50 [1]	also measured
O=C(Nc1ccc(Br)cc1)c1ccn(Cn2ccc([N+](=O)[O-])c2)n1	4.57	
Nc1cnn(Cn2ccc(C(=O)Nc3ccc(Br)cc3)n2)c1	4.70	
C#CCCCC1(CCC(=O)Nc2cnn(Cn3ccc(C(=O)Nc4ccc(C(F)(F)F)cc4)n3)c2)N=N1		Activity [2]: Active
O=C(Nc1ccc(F)cc1)c1ccn(Cn2cc([N+](=O)[O-])cn2)n1	4.55	
CC[C@@H]1/C=C/C=C/C[C@H](C)[C@@H](O)[C@](C)(O)C(=O)[C@H](C)[C@@H](O)[C@H](C)C(=O)[C@H](C)[C@@H](O)[C@H](C)/C=C/C(=O)O[C@H]2[C@@H](C)[C@@H](CC1)O[C@@]1(CC[C@@H](C)[C@@H](C[C@@H](C)O)O1)[C@@H]2C		pIC50 [3]: 5.28; pIC50 [4]: > 7.00; inhibition [5]: Active
O=C(Nc1ccc(F)cc1F)c1ccn(Cn2cc([N+](=O)[O-])cn2)n1	4.09	
COc1ccc(NC(=O)c2ccn(Cn3cc([N+](=O)[O-])cn3)n2)cc1	< 4.00	
O=C(Nc1ccc(Br)cc1)c1ccn(Cn2ccnc2)n1	4.47	
O=C(Nc1cccc(Br)c1)c1ccn(Cn2cc([N+](=O)[O-])cn2)n1	4.46	
O=C(Nc1ccccc1Br)c1ccn(Cn2cc([N+](=O)[O-])cn2)n1	4.35	
CC(C)c1ccc(NC(=O)c2ccn(Cn3cc([N+](=O)[O-])cn3)n2)cc1	4.68	
O=C(Nc1ccc(Br)cc1)c1ccn(Cn2cnc([N+](=O)[O-])c2)n1	4.24	
O=C(Nc1ccc(Br)cc1)c1ccn(Cn2cccn2)n1	4.18	
O=C(Nc1ccc(Cl)cc1)c1ccn(Cn2cc([N+](=O)[O-])cn2)n1	4.70	
O=C(Nc1ccccc1)c1ccn(Cn2cc([N+](=O)[O-])cn2)n1	< 4.00	
O=C(Nc1ccc(Cl)cc1Cl)c1ccn(Cn2cc([N+](=O)[O-])cn2)n1	4.46	
Cc1cc(C)n2c1C=C1C=C(CCC(=O)Nc3cnn(Cn4ccc(C(=O)Nc5ccc(C(F)(F)F)cc5)n4)c3)C=[N+]1[B-]2(F)F		Drug uptake [13]: Active
O=C(Nc1ccccc1O)c1ccn(Cn2cc([N+](=O)[O-])cn2)n1	< 4.00	
O=C(Nc1cccc(C(F)(F)F)c1)c1ccn(Cn2cc([N+](=O)[O-])cn2)n1	4.48	

Further compounds by rising pIC50 [1], results first:

pIC50 [1]	Structure (SMILES)	also measured
4.74	O=C(Nc1ccc(Br)cc1)c1ccn(Cn2cc([N+](=O)[O-])cn2)n1	
4.74	O=C(Nc1ccc(C(F)(F)F)cc1)c1ccn(Cn2cc([N+](=O)[O-])cn2)n1	
4.85	CC(=O)Nc1cnn(Cn2ccc(C(=O)Nc3ccc(Br)cc3)n2)c1	
4.89	O=C(Nc1ccc(Cl)c(Cl)c1)c1ccn(Cn2cc([N+](=O)[O-])cn2)n1	
5.16	CC(C)C(=O)Nc1cnn(Cn2ccc(C(=O)Nc3ccc(C(F)(F)F)cc3)n2)c1	
5.26	CC(=O)Nc1cnn(Cn2ccc(C(=O)Nc3ccc(C(F)(F)F)cc3)n2)c1	
5.74	CCCC(=O)Nc1cnn(Cn2ccc(C(=O)Nc3ccc(C(F)(F)F)cc3)n2)c1	
5.85	O=C(Cc1ccccc1)Nc1cnn(Cn2ccc(C(=O)Nc3ccc(C(F)(F)F)cc3)n2)c1	
5.92	CCCNc1cnn(Cn2ccc(C(=O)Nc3ccc(C(F)(F)F)cc3)n2)c1	
5.92	CCC(=O)Nc1cnn(Cn2ccc(C(=O)Nc3ccc(C(F)(F)F)cc3)n2)c1	pIC50 [3]: 4.46; inhibition [6]: Dose-Dependent Effect; pIC50 [4]: 6.22; inhibition [7]: Active; Activity [2]: Active; inhibition [8]: Active; inhibition [9]: Active; inhibition [10]: Active; inhibition [11]: Active; inhibition [12]: Active
